This note sets out measurements from ChEMBL document CHEMBL2390884, “Design, synthesis and antiproliferative activity studies of novel 1,2,3-triazole-dithiocarbamate-urea hybrids” (Eur J Med Chem, 2013).

The test system of data set [1] is MGC-803. Briefly: Cell cycle arrest in human MGC803 cells assessed as accumulation at G0/G1 phase at 0.25 uM after 24 hrs by propidium iodide staining-based flow cytometry. The class given is functional. In outline:
(§1)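 Exponentially growing MGC-803 cells (5×10^5) treated at 0, 0.25, 0.5 or 1.0 µmol/L for 12 or 24 h; cells collected, fixed in ice-cold 70% ethanol, treated with buffer containing RNAse A and 0.1% Triton X-100, stained with PI; DNA content analysed by flow cytometry to give percentages of cells in G1, S and G2/M phases.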

The test system of data set [2] is MGC-803. Briefly: Induction of apoptosis in human MGC803 cells assessed as viable cells at 0.5 uM after 12 hrs by AnnexinV-FITC/propidium iodide staining-based flow cytometry (reference value: 91.9 %). The class given is functional. The settings on record: MGC-803, 12 h, read-out: Activity.
The subject of data set [3] is MGC-803. The experiment in a line: Induction of apoptosis in human MGC803 cells assessed as viable cells at 0.25 uM after 12 hrs by AnnexinV-FITC/propidium iodide staining-based flow cytometry (reference value: 91.9 %). As to conditions: MGC-803, 12 h, read-out: Activity. The class given is functional.
For data set [4], the system named is MGC-803. Briefly: Cell cycle arrest in human MGC803 cells assessed as accumulation at G2/M phase after 12 to 24 hrs by propidium iodide staining-based flow cytometry. The data set is classed as functional. An outline of the steps:
as §1
(In general: A flow cytometer gives signals particle by particle.)

For data set [5], the system named is MGC-803. The experiment in a line: Induction of apoptosis in human MGC803 cells assessed as early apoptotic cells at 0.25 uM after 12 hrs by AnnexinV-FITC/propidium iodide staining-based flow cytometry (reference value: 2.8 %). The class given is functional.
Data set [6] has as its system MGC-803. The experiment in a line: Induction of apoptosis in human MGC803 cells assessed as viable cells at 1 uM after 12 hrs by AnnexinV-FITC/propidium iodide staining-based flow cytometry (reference value: 91.9 %). The data set is classed as functional. As to conditions: MGC-803, 12 h, read-out: Activity.
Data set [7] relates to MGC-803. The experiment in a line: Induction of apoptosis in human MGC803 cells assessed as early apoptotic cells at 1 uM after 12 hrs by AnnexinV-FITC/propidium iodide staining-based flow cytometry (reference value: 2.8 %). The data set is classed as functional.
Data set [8] deals with MGC-803. Briefly: Cell cycle arrest in human MGC803 cells assessed as accumulation at S phase at 0.25 uM after 24 hrs by propidium iodide staining-based flow cytometry. The class given is functional. An outline of the steps:
as §1

Data set [9] can be described thus: Cytotoxicity against human EC9706 cells after 72 hrs by MTT assay. The data set is classed as functional, cell-based. As to conditions: EC9706, 72 h. A general note: Tetrazolium assays rely on reduction of a dye to a coloured formazan, in cell work by metabolically active cells.
A further data set deals with HEK293. The experiment in a line: Cytotoxicity against human HEK293 cells up to 70 uM after 72 hrs by MTT assay. The data set is classed as cell-based. As to conditions: hek293, 72 h. In outline:
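HEK293 cells seeded at 5×10^3 per well, grown 24 h at 37°C, then medium replaced with compound-containing medium over a concentration range; 72 h exposure; MTT (5 mg/mL stock) added for 4 h at 37°C, formazan dissolved in DMSO, absorbance read at 570 nm. Triplicate per concentration, experiment repeated three times.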

Each structure is given as a SMILES string.

As to `CC(C)NC(=O)N1CCN(C(=S)SCc2cn(Cc3ccc(F)cc3)nn2)CC1`, the Activity in the data set on MGC-803 [1] was 13.78%; with MGC-803 [4] it was “Dose-dependent effect”; in the data set on MGC-803 [5] it was 9.2%; with MGC-803 [7], 31.4%; in the data set with MGC-803 [8], 25.21%; in the data set with HEK293, “Non-toxic”. Also, in the data set with MGC-803 [2], the viability at 0.5 µM was determined as 80.1%. In addition, the viability at 0.25 µM with MGC-803 [3] turned out to be 88.1%. For the same compound, the viability at 1 µM with MGC-803 [6] is 65%. Also, the IC50 in data set [9] amounted to 12.2 µM.

By IC50 is commonly meant the point on the concentration scale where inhibition reaches its midpoint.
